Measured values as given in ChEMBL document CHEMBL1143665, “Novel acyclic enediynes inhibit Cyclin A and Cdc25C expression and induce apoptosis phenomenon to show potent antitumor proliferation” (2007).

Legend:
Format in all cases: functional
[1] = test system: SF-295; assay: Cytotoxicity against human SF295 cells
[2] = test system: M14; assay: Cytotoxicity against human M14 cells
[3] = test system: K562; assay: Cytotoxicity against human K562 cells
[4] = test system: SK-OV-3; assay: Cytotoxicity against human SKOV3 cells
[5] = test system: DU-145; assay: Cytotoxicity against human DU145 cells
[6] = test system: MDA-MB-231; assay: Cytotoxicity against human MDA-MB-231 cells
[7] = test system: SR; assay: Cytotoxicity against human SR cells
[8] = test system: HCT-15; assay: Cytotoxicity against human HCT15 cells
[9] = test system: LOX IMVI; assay: Cytotoxicity against human LOX IMVI cells
[10] = test system: OVCAR-3; assay: Cytotoxicity against human OVCAR-3 cells
[11] = test system: MDA-MB-435; assay: Cytotoxicity against human MDA-MB-435 cells
[12] = test system: K562; assay: Cell cycle arrest in human K562 cells by accumulation at G0/G1 phase cell at 50 uM after 24 hrs relative to control
In short: (§1)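 K-562 cells (RPMI 1640, 10% fetal calf serum, 37 °C, 5% CO2) exposed 24 h, pelleted, fixed in ice-cold 70% ethanol 30 min, RNase A (1 mg/ml) 37 °C 30 min, propidium iodide stain 30 min at room temperature in the dark; DNA content of 10,000 events by flow cytometry; phase and sub-G1 percentages compared with untreated control.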

[13] = test system: K562; assay: Cell cycle arrest in human K562 cells by accumulation at S phase cell at 50 uM after 24 hrs relative to control; in short: as §1
[14] = test system: K562; assay: Cell cycle arrest in human K562 cells by accumulation at G2/M phase cell at 50 uM after 24 hrs relative to control; in short: as §1
[15] = test system: K562; assay: Induction of apoptosis in human K562 cells assessed as accumulation at subG1 phase at 50 uM after 24 hrs relative to control; in short: as §1

SMILES | GI50 [1] [µM] | GI50 [2] [µM] | GI50 [3] [µM] | GI50 [4] [µM] | GI50 [5] [µM] | GI50 [6] [µM] | GI50 [7] [µM] | GI50 [8] [µM] | GI50 [9] [µM] | GI50 [10] [µM] | GI50 [11] [µM] | Activity [12] [%] | Activity [13] [%] | Activity [14] [%] | Activity [15] [%]
OCC#Cc1ccccc1C#Cc1ccccc1 | 20.6 | 10.6 | 26 | 16.6 | 14.9 | 3.26 | – | – | – | – | – | – | – | – | –
OCCCCC#Cc1ccccc1C#Cc1ccc(C(F)(F)F)cc1 | 19.1 | – | 18.2 | – | 15.8 | – | 0.6 | 12.5 | 17.1 | 17.8 | 16.3 | 36.9 | 38.3 | 24.8 | 5.36
COc1cccc(C#Cc2ccccc2C#CCCCCO)c1 | 7.9 | – | 1.8 | – | 4.1 | – | 1.9 | 3.6 | 6.3 | 10.7 | 1.9 | 3.4 | 11.9 | 84.6 | 10.81
CSc1ccccc1C#Cc1ccccc1C#CCCCCO | 1.5 | – | 6.1 | – | 4.7 | – | 3.5 | 3.8 | 5.8 | 14.7 | 3.9 | 19.8 | 24.6 | 55.7 | 9.23
OCCCCC#Cc1ccccc1C#Cc1cccc(O)c1 | 21 | – | 19.2 | – | 17.4 | – | – | 13.6 | 16.7 | 20 | 16.1 | 26.7 | 37.1 | 36.2 | 18.25
OCCCCC#Cc1ccccc1C#Cc1cccs1 | 19 | – | 20.3 | – | 13 | – | 1.8 | 13.1 | 13.9 | 15 | 16.6 | 22.7 | 47.5 | 29.8 | 5.23
OCCC#Cc1ccccc1C#Cc1ccccc1 | 28.1 | 16 | 11 | 17.3 | 12.5 | 3.41 | – | – | – | – | – | – | – | – | –
